# Assay results published in PMC7338260 (European journal of medicinal chemistry, 2020).
# Tests used:
# [1] = tested on: HEK293 cell line expressing hNOD2 and NFκB-SEAP reporter; assay: Human NOD2 signaling HEKBlue reporter assay; type: cell-based; conditions: read-out: RIPK2/NOD2 Cell Assay IC50, HEKBlue, 1 ng/mL L18-MDP, mean of two or three determinations ± standard deviation, NI: No inhibition up to 10 μM
# Procedure, shortened: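 Cells seeded at 7.5-15x10^3 per well; after 24–48 h switched to HEKBlue detection medium and given an 11-point dose range of test compound together with the stimulant. SEAP read as absorbance at 620 nm after 7–9 h. Media-only background subtracted; % inhibition relative to DMSO/L18-MDP controls; IC50 by non-linear regression.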
# [2] = target: Recombinant RIPK2 protein (Homo sapiens, UniProt O43353); assay: RIPK2 enzyme assay; type: biochemical; conditions: for selectivity for RIPK2 versus ALK2: ratio of ALK2 to RIPK2 kinase IC50
# Chain of Recombinant RIPK2 protein (O43353 whole entry): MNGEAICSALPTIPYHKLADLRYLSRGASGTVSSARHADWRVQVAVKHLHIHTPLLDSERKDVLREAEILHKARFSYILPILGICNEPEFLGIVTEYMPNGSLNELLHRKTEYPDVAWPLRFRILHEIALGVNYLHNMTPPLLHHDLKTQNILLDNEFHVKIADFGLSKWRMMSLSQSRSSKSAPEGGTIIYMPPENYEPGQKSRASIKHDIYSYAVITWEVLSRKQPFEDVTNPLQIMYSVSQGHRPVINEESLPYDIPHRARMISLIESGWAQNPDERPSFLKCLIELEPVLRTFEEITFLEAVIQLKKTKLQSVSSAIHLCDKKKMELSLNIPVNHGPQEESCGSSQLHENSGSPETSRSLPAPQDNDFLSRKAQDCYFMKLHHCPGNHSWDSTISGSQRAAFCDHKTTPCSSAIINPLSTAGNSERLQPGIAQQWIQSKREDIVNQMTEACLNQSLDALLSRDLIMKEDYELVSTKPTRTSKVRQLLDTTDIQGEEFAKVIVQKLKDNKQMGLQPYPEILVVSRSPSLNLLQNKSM
# Procedure, shortened: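 Started with solution of 100 μM ATP + 1 mg/ml RS repeat peptide, 2 h RT; ADP-Glo luminescence. IC50 by non-linear regression. ALK2: human enzyme, casein 1 mg/mL, γ-33ATP 10 μM, 10 nM–100 μM compound, 30 min, 33P-casein.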
# RAW264.7 macrophages [3] = conditions: cited from earlier work
# U2OS/NOD2 cells = conditions: cited from earlier work
# [4] = tested on: XIAP-mediated RIPK2 ubiquitination; conditions: cited from earlier work
# GST-BIR2-cIAP1 and RIPK2 = conditions: cited from earlier work
# RAW264.7 macrophages [5] = type: cell-based; conditions: at 1 μM; data not shown
smiles,measurement,setting,value
"CCCS(=O)(=O)Nc1cc(-c2cc(-c3ccc(S(C)(=O)=O)cc3)cnc2N)ccc1OC [Compound 18ad, N-(5-(2-Amino-5-(4-(methylsulfonyl)phenyl)pyridin-3-yl)-2-methoxyphenyl)propane-1-sulfonamide]",IC50,[1],> 10 µM
"CCCS(=O)(=O)Nc1cc(-c2cc(-c3ccc(N4CCNCC4)cc3)cnc2N)ccc1OC [Compound 18m, N-(5-(2-Amino-5-(4-(piperazin-1-yl)phenyl)pyridin-3-yl)-2-methoxyphenyl)propane-1-sulfonamide]",IC50,[2],0.041 ± 0.019 µM
same,selectivity for RIPK2 versus ALK2,[2],86 fold
"CCCS(=O)(=O)Nc1cc(-c2cc(-c3ccc(N4CCNCC4)cc3)cnc2N)cc(OCC)c1OC [Compound 18q, N-(5-(2-Amino-5-(4-(piperazin-1-yl)phenyl)pyridin-3-yl)-3-ethoxy-2-methoxyphenyl)propane-1-sulfonamide]",IC50,[1],> 10 µM
"COc1cc(-c2cc(-c3ccc(N4CCNCC4)cc3)cnc2C)cc(OC)c1OC [Compound 9a, reference compound]",IC50,[1],> 10 µM
"CCCS(=O)(=O)Nc1cc(-c2cc(-c3ccccc3S(C)(=O)=O)cnc2N)ccc1OC [Compound 18ab, N-(5-(2-Amino-5-(2-(methylsulfonyl)phenyl)pyridin-3-yl)-2-methoxyphenyl)propane-1-sulfonamide]",IC50,[1],> 10 µM
"CCCS(=O)(=O)Nc1cc(-c2cc(-c3ccc(N4CCNCC4)cc3)cnc2N)ccc1O [Compound 18n, N-(5-(2-Amino-5-(4-(piperazin-1-yl)phenyl)pyridin-3-yl)-2-hydroxyphenyl)propane-1-sulfonamide]",IC50,[1],> 5 µM
"CCCS(=O)(=O)Nc1cc(-c2cc(-c3ccc(N4CCNCC4)cc3)cnc2N)cc(OC)c1OC [Compound 18p, N-(5-(2-Amino-5-(4-(piperazin-1-yl)phenyl)pyridin-3-yl)-2,3-dimethoxyphenyl)propane-1-sulfonamide]",inhibition of L18-MDP-induced TNFα release,RAW264.7 macrophages [3],efficient inhibition
same,inhibition of L18-MDP-induced CXCL8 production,U2OS/NOD2 cells,efficient inhibition
same,XIAP-mediated RIPK2 ubiquitination,[4],blocked
same,interaction between GST-BIR2-cIAP1 and RIPK2,GST-BIR2-cIAP1 and RIPK2,interfered
"CCCS(=O)(=O)Nc1cc(-c2cc(-c3ccc(N4CCNCC4)cc3)cnc2N)cc(F)c1OC [Compound 18t, N-(5-(2-Amino-5-(4-(piperazin-1-yl)phenyl)pyridin-3-yl)-3-fluoro-2-methoxyphenyl)propane-1-sulfonamide]",block of RIPK1 and RIPK3 dependent necroptosis,RAW264.7 macrophages [5],did not block
same,inhibition of L18-MDP-induced TNFα release,RAW264.7 macrophages [3],efficient inhibition
same,selectivity for RIPK2 versus ALK2,[2],> 20 fold
same,inhibition of L18-MDP-induced CXCL8 production,U2OS/NOD2 cells,efficient inhibition
same,XIAP-mediated RIPK2 ubiquitination,[4],blocked
same,interaction between GST-BIR2-cIAP1 and RIPK2,GST-BIR2-cIAP1 and RIPK2,interfered
